DAGLB inh: diacylglycerol lipase beta (human) inhibition | Q8NCG7 | HEK293T DAGLB membrane lysate, EnzChek fluorogenic substrate | inhibition, % at 5.17 µM | 0.059% of 340,000 active; in the data active = inhibition above about 34%;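 note: 0% = enzyme with vehicle and 100% = wells lacking enzyme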
MT1-MMP act inh: inhibitors of human MT1-MMP activation | HT1080 RFP-PRO-GFP cells, GFP/RFP ratio fluorescence, overnight; percent of plate control window, DMSO zero | 0.061% of 360,000 active | GFP/RFP ratio change, % at 20 µM | P50281;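 active = GFP/RFP ratio change of at least 30% with cell ATP level not reduced by more than half and red fluorescence within 50% of control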
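Assay system: RFP-PRO-GFP reporter HT1080 cells; read-out basis: GFP/RFP fluorescence ratio; benchmarks: DMSO wells and RFP-L50D-GFP cells; doses: 20 µM single dose, 1% DMSO; schedule: overnight cell settling, then overnight compound exposure, 37 °C, 5% CO2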
CendR NRP1 mod: alters CendR peptide binding to human NRP-1; O14786; FAM-RPARPAR peptide binding to NRP-1, fluorescence polarization; inhibition, % at 25 µM; 0.85% of 360,000 active; AID 602438;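 active = inhibition or corrected inhibition above about 18%, plus a signal ratio from 0.5 to 1.5, limit read from the data, passing the limit was not always enough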
MIN6 prolif-1: induces beta-cell replication in MIN6 cells; MIN6 cells proliferation, ATPlite luminescence, 48 h; cells starved in 0.2% serum; 100% = growth in 10% serum; proliferation, % at 10 µM; 0.29% of 330,000 active; AID 2380;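 active = compounds whose signal lies at least 3.5 SD above the mean of all wells on their plate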;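 note: 0% = DMSO-treated cells in low-serum medium and 100% = 10% serum control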
Myeloid diff 2: compounds promoting myeloid differentiation; calls only at 10 µM; 1% of 360,000 active; ER-HoxA9 myeloid progenitors, lysozyme-GFP differentiation, flow cytometry;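 active = normalized GFP-positive differentiation at or above the plate's own cutoff, the solvent-only control mean plus 3 SD; inconclusive = no clear call, values can overlap the other calls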;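 note: cells exposed to compound for four days before flow analysis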
SENP1 FRET inh: inhibitors of human SENP1 SUMO protease catalytic domain; recombinant SENP1 catalytic domain, CyPet-SUMO1-YPet FRET cleavage; inhibition, % at 10 µM; 0.21% of 360,000 active; AID 624204;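 active = inhibition at least 30% at 10 µM, raw YFP signal under a set limit, fluorescence ratio 0.5 to 1.5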;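 note: 0% = enzyme with DMSO and 100% = no enzyme wells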
Target sequence (Q9P0U3 419-644 limits assumed): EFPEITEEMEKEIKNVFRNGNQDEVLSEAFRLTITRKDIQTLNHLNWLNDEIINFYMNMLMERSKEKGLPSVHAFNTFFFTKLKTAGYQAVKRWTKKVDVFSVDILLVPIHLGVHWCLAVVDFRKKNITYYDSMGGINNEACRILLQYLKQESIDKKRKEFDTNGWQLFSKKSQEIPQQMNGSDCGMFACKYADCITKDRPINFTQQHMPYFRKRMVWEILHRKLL
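system = hSENP1 catalytic domain, recombinant | reagent = SFCypet-SUMO1-SFYpet substrate at 25 nM | doses = one dose per compound, 10 µM, 0.5% DMSO | incubation = enzyme reaction for 50 min at room temperature, dark | measured by = FRET, CFP and YFP emission | controls = no-enzyme low, enzyme-DMSO high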
MIN6 prolif-2: confirmation of inducers of beta-cell replication in MIN6 cells; shares compounds with MIN6 prolif-1; MIN6 beta-cell proliferation, ATPlite luminescence, 48 h; cells kept in 0.2% serum; scaled between 0.2% and 10% serum; proliferation increase, % at 50 µM; 920 tested, under 10 active; AID 463095;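 active = proliferation increase above 40% at any of the four tested concentrations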
* hit, by the source's call; i = inactive; u = inconclusive; x = no result shown; + = active, no number. A selection: hits, their analogues and other compounds. The true share with any hit is near 2.4%.

SMILES	DAGLB inh	MT1-MMP act inh	CendR NRP1 mod	MIN6 prolif-1	Myeloid diff 2	SENP1 FRET inh	MIN6 prolif-2
COC(C[C@@H]1O[C@H]1C(=O)COCc1ccccc1)OC	-3	1	28*	0	i	1	x
COc1ccc(Nc2c(-c3cc4ccccc4o3)nc3nc(C)cc(C)n23)cc1	x	-1	-21	x	i	6	x
CCn1c(=O)c(=O)n(CC)c2cc(S(=O)(=O)Nc3cc(C)ccc3C)ccc21	-2	-5	8	-3	i	2	x
COc1ccccc1N1CCN(C(=O)c2cc3c(=O)n4ccccc4nc3s2)CC1	0	1	14	13*	i	-21	3
CCCCc1cc(=O)oc2cc(OCC(=O)NC3CCN(Cc4ccccc4)CC3)ccc12	-5	6	1	-4	+	2	x
CCc1ccccc1NC(=O)Cc1ccc(-n2cccc2)cc1	-3	0	-4	0	i	1	x
CC(C)(C)c1nnc(NC(=O)c2cccnc2)s1	2	x	-6	4	i	2	x
O=C(c1ccccc1)N1CCCC(c2ccc(Cl)cc2)=N1	-4	1	6	5.4*	i	2	-6
CC(=O)N1CCN(CC(O)Cn2c3ccccc3c3ccccc32)CC1 (stereo unspecified)	0	3	-1	6.6*	i	2	-6
Cc1ccc(S(=O)(=O)NC2=NCN(CCOC(=O)c3ccc([N+](=O)[O-])cc3)CN2)cc1	0	4	5	8.4*	i	1	0
COc1ccc(C(CNC(=O)CCNC(=O)c2ccc(Br)cc2)N2CCOCC2)cc1 (stereo unspecified)	1	-3	1	12*	x	-1	-2
CCCC(=O)N1CCCC1(C)C(=O)NCc1ccc(SC)cc1 (stereo unspecified)	x	-1	-2	x	i	0	x
CC1CCN(S(=O)(=O)c2ccc(Cl)cc2)CC1	-6	-1	4	-3	i	1	x
COc1ccccc1N(CC(=O)NCCSc1ccccn1)S(=O)(=O)c1ccccc1	0	-1	-15	19*	i	-1	-2
CCOCCCn1c(=NC(=O)c2cccs2)c(C#N)cc2c(=O)n3ccccc3nc21	1	7	-16	14*	i	-33	3
CC1CN(C(=O)COC(=O)c2ccc(C#N)cc2)CC(C)O1 (stereo unspecified)	4	-1	7	-1	x	2	x
O=S(=O)(CC=CCS(=O)(=O)c1ccccc1)c1ccccc1	-3	3	6	x	i	1	x
CCOCCC(=O)Nc1nnc(CCc2ccccc2)s1	0	1	5	-2	i	-1	x
COc1ccc(C)cc1NC(=O)c1ccccc1NS(=O)(=O)c1cccc2cccnc12	-3	1	0	5	i	2	x
O=c1cc(O)c(-c2ccc(Cl)cc2)c(Cl)[nH]1	0	-1	-11	1	i	-1	x
COc1ccc(CCC(=O)OCC(=O)NCc2ccc(OC)c(OC)c2)cc1OC	-4	0	11	9.2*	i	1	2
CC(CN1CCCC1)OC(=O)c1ccc(Cl)cc1Cl (stereo unspecified)	2	1	2	2	i	0	x
Cc1c(NC(=O)C(C)OC(=O)CC2CC3CCC2C3)c(=O)n(-c2ccccc2)n1C (stereo unspecified)	0	2	0	9.1*	i	0	-2
CC(C(=O)NC1CC1)c1ncc(C(F)(F)F)cc1Cl (stereo unspecified)	-3	1	-8	-2	i	0	x
CC(=O)c1cccc(NC(=O)CSc2nc(C3CC3)nc3ccccc23)c1	-5	-5	-1	0.0*	i	0	-4
SMILES	DAGLB inh	MT1-MMP act inh	CendR NRP1 mod	MIN6 prolif-1	Myeloid diff 2	SENP1 FRET inh	MIN6 prolif-2
CCCCn1c(-c2nonc2N)nc2ccccc21	-10	-12	5	8.1*	i	-10	-4
CC(=O)c1cccc(NC(=O)Nc2cccnc2)c1	-5	-12	5	7.9*	i	0	5
O=[N+]([O-])c1cc(S(=O)(=O)Nc2cccc(Cl)c2)ccc1N/N=C/c1ccc(N2CCOCC2)cc1	-1	13	10	-6	i	0	x
Cc1ccc(S(=O)(=O)N2C[C@H]3n4c(=O)ccc(=O)n4C[C@H](OC(=O)Nc4c(C)noc4C)[C@@]3(O)C2)cc1	-2	2	5	x	i	0	x
Cc1nn(-c2ccccc2)c(C)c1C(=O)OC(C)C(=O)NC1CCCCC1C (stereo unspecified)	-1	-6	-2	2	i	-1	x
COc1cc(-c2noc(C)c2C#CC2(O)CCCCC2)cc(OC)c1OC	-7	5	-5	12*	i	-2	-6
COc1ccc2nc(SCC(N)=O)cc(C)c2c1	-2	3	1	-3	i	-2	x
O=C1c2cccc(O)c2C(=O)c2c(O)cccc21	x	x	x	-6	x	x	x
COc1ccccc1C(=O)NCC(C)(C)CN=C1NS(=O)(=O)c2ccccc21	0	0	2	6.6*	i	-1	-2
COc1ccc(C2(C)NC(=O)N(Cc3cc(Cl)cc4c3OCOC4)C2=O)cc1OC (stereo unspecified)	1	-2	-4	15*	i	1	-6
O=C(NCC(F)(F)F)c1ccc2sc([C@@H]3O[C@H](CO)[C@H](O)[C@H](O)[C@H]3O)nc2c1	x	-8	10	x	i	2	x
O=C/C(=C\Nc1ccc(C(=O)N2CCOCC2)cc1)c1nc2ccccc2o1	0	-5	-11	-4	i	-17	x
Cc1ccc2c(n1)sc1c(-c3ccccc3)c(C#N)c(N)nc12	-9	3	-1	5.9*	i	-18	5
CC(=O)c1c(C)nc2cc(Cl)ccc2c1N	0	3	-12	5.5*	i	1	6
CC12CCCCN1CCCc1c2[nH]c2ccccc12 (stereo unspecified)	3	-13	-6	5.5*	i	9	-6
CCc1nc2c(OCc3ccccc3C)cccn2c1N(C)C(=O)CC(C)C	x	1	-3	x	i	2	x
CCOC(=O)c1c(NC(=S)Nc2ccc(OCC)cc2)sc2c1CCN(C)C2	-4	-4	-51	-1	i	-149	x
Cc1cccc([C@@H]2[C@@H]3C(=O)N(Cc4ccccc4)C(=O)[C@@H]3[C@]3(Cc4ccc(Cl)cc4)C(=O)N(c4ccccc4)C(=O)N23)c1	5	-3	10	-6	i	2	x
CCC(=O)N1CCc2cc(S(=O)(=O)N3CCc4ccccc43)ccc21	2	5	16	0	i	2	x

Assay outcomes (PubChem)
